Most compounds without a hit are left out; they make up all but 1.4% or so of the library.
Tb MetRS inh: T. brucei MetRS inhibitors, primary screen, biochemical, luminescence | inhibition, % at 11.9 µM | AID 624268, 2012 | methionyl-tRNA synthetase (Trypanosoma brucei brucei) | purified T. brucei MetRS, ATP depletion, Kinase-Glo luminescence | 360,000 tested, 0.4% active;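 active = inhibition above a per-plate cutoff of the control wells' mean inhibition plus 3 SD, cut at about 5.5% in these data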;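 note: 0% = DMSO wells median and 100% = median of wells with control inhibitor compound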
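Assay system: T. brucei methionyl-tRNA synthetase, purified | Medium: HEPES buffer with MgCl2, KCl, DTT, spermine, BSA, pyrophosphatase | Compound: 11.9 µM single point | Incubation: 15 min enzyme-compound preincubation, 2 h reaction, 10 min detection, 25 °C | Measured by: Kinase-Glo luciferase luminescence reporting remaining unconsumed ATP | Measure: % inhibition normalized to control-well medians | Replication: Singlicate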
Rin1 Abl inh: inhibitors of Rin1-Abl protein binding, primary screen, biochemical, TR-FRET. Tyrosine-protein kinase ABL1 (Homo sapiens) + Ras and Rab interactor 1 (Homo sapiens), …. inhibition, % at 7.35 µM. 360,000 tested, 0.4% active; in the data active = inhibition above about 5%, passing the limit was not always enough
ATG4B inhibitor: ATG4B protease inhibitors, primary screen, biochemical, fluorescence, uHTS; Cysteine protease ATG4B (Homo sapiens), Q9Y4P1; ATG4B cleavage of LC3-PLA2, NBD-HPC fluorescence, 1 h; inhibition, % at 8.33 µM; 340,000 tested, 0.51% active; AID 504462, 2011; in the data active = inhibition above about 40%
UCH37 inh: inhibitors of human UCH37 deubiquitinase, primary screen, biochemical, Ub-AMC cleavage, fluorescence | Ubiquitin carboxyl-terminal hydrolase isozyme L5 (Homo sapiens), Q9Y5K5 | purified proteasome/UCH37 | inhibition, % (concentration not given with the values) | 330,000 tested, 0.33% active | AID 588478, 2011;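 active = mean inhibition over replicate wells above about 20%, limit read from the data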;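 note: 0% = compound-free wells with enzyme and 100% = wells lacking proteasome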
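Signal – fluorescence, ex 355 nm, em 460 nm · System – Proteasome-bound UCH37 · Input – 0.15 nM proteasome as dispensed · Timing – 30 min preincubation with enzyme, 25 min cleavage at room temperature · Read-out basis – percent inhibition of cleavage signal versus uninhibited and no-proteasome wells · Medium – Tris-HCl pH 7.4 with ATP-MgCl2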
Rin1 Abl conf: Rin1-Abl binding inhibitor retest, confirmation, biochemical, TR-FRET; shares compounds with Rin1 Abl inh; purified proteins; inhibition, % at 7.35 µM; 1,300 tested, 49% active; AID 602124, 2011
GFP quench: GFP fluorescence inhibitors and quenchers, artefact control for Rin1-Abl interaction inhibitor project, biochemical; shares compounds with Rin1 Abl inh; inhibitors/quenchers counterscreen; inhibition, % at 6.75 µM; 1,300 tested, 8.5% active;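 note: ABL1-eGFP fusion protein alone without its partner RIN1-SBP; 0% = protein with vehicle and 100% = wells lacking protein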
GFP quench DR: GFP fluorescence inhibitors and quenchers, dose response, artefact control for Rin1-Abl interaction inhibitor project, biochemical. GFP fluorescence interference/quenching counterscreen. IC50, µM. shares compounds with Rin1 Abl inh. 230 tested, under 10 active; call rule not given here;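 note: ABL1-eGFP fusion protein alone without its RIN1 binding partner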
* hit, by the source's call; i = inactive; · = not tested or not shown. Cut-off read from the data, not from the text of the source, unless noted: active = inhibition above about 6.5%; inactive = the rest.

SMILES	Tb MetRS inh	Rin1 Abl inh	ATG4B inhibitor	UCH37 inh	Rin1 Abl conf	GFP quench	others
OC(COCc1ccc2c(c1)OCO2)CN1CCCCC1 (stereo not given)	0	-4	-2	-1	·	·
CS/C(=N\S(=O)(=O)c1cccs1)Nc1cccc(Cl)c1C	0	0	5	3	·	·
CCc1ccc(C(=O)Nc2cc(C)on2)o1	-1	2	-6	5	·	·
Cc1nc(C)n(C)c(=O)c1-c1ccccc1	-1	40*	2	3	-1	0
CCCCCC(=O)N/N=C/c1ccccc1[N+](=O)[O-]	0	2	-9	·	·	·
CC(CC(=O)Nc1ccc(Cl)c(C(F)(F)F)c1)=NNC(=O)c1ccccc1O	·	·	·	-27	·	·
Cc1ccc(C2CC(c3ccc(Cl)cc3)=NNC2=O)cc1 (stereo not given)	0	-1	0	1	·	·
O=C(Nc1ccc(C(=O)O)cc1)/C(=C\c1ccccc1)NC(=O)c1ccco1	0	8.6*	3	2	-2	-1
O=C1c2ccccc2C(=O)N1/N=C/c1ccc(O)c(O)c1	-1	11*	-6	·	-3	6
O=C(Nn1cnc2ccccc2c1=O)c1ccc(Br)cc1	1	13*	4	1	-1	-1
CCc1c(C)[nH]c(C(=O)OCc2ccccc2)c1C	-1	3	15	4	·	·
CC1CCCCC12NC(=O)N(CC(=O)OCc1ccc(Br)cc1)C2=O (stereo not given)	1	1	-8	0	·	·
COc1ccc(N(CC(=O)Nc2ccccc2C)S(=O)(=O)c2ccccc2[N+](=O)[O-])c(OC)c1	-1	0	0	1	·	·
Nc1nccnc1C(=O)OCC(=O)NNC(=O)c1ccccc1	0	8.2*	-6	i	0	2
CC1CC(=O)Nc2ccccc2N1S(=O)(=O)c1ccc(F)cc1F (stereo not given)	-1	1	-3	1	·	·
O=C(Nc1cccc(-c2nnc(-c3ccco3)o2)c1)c1ccccc1	0	10*	-1	0	-2	-2
O=C(Nc1ccccc1)Nc1nnc(Cc2ccccc2F)s1	3	0	-3	3	·	·
CN(CC(=O)Nc1ccc(F)c(Cl)c1)S(=O)(=O)c1cccc2nsnc12	0	2	-9	3	·	·
CCOC(=O)C1=C(CP(=O)(c2ccccc2)c2ccccc2)NC(=O)NC1c1ccc(Cl)cc1 (stereo not given)	0	1	-8	1	·	·
COC1CC(C)NC(=S)N1 (stereo not given)	0	0	-8	2	·	·
CCC(=O)NC(c1cccs1)c1cc([N+](=O)[O-])c2cccnc2c1O (stereo not given)	0	10*	-10	20*	6.3*	9.3*
CCOC(=O)CCCCC(=O)c1[nH]c(=O)[nH]c1CSc1nnc2c3ccccc3n(C(C)C)c2n1	0	53*	1	6	68*	1	GFP quench DR=>68
Cc1sc(-c2ccccn2)nc1OC(=O)c1ccc(F)cc1F	0	1	-3	4	·	·
O=C(Cc1cccc(NC(=O)C2CCCN(C(=O)c3ccccc3)C2)c1)Nc1cccc(C(=O)N2CCOCC2)c1 (stereo not given)	1	1	-5	4	·	·
CCOC(=O)C1CCCN(CC(O)COCc2ccc3c(c2)OCO3)C1 (stereo not given)	-1	6.4*	8	-1	-1	0
SMILES	Tb MetRS inh	Rin1 Abl inh	ATG4B inhibitor	UCH37 inh	Rin1 Abl conf	GFP quench	others
Cc1ccc(Cn2nc(C)c(NC(=O)CSc3nc4c(c(C(F)(F)F)n3)CCc3ccccc3-4)c2C)cc1	0	-2	-11	2	·	·
O=C(CCN1C(=O)/C(=C\c2ccco2)SC1=S)Nc1ccc(C(=O)O)c(O)c1	1	10*	29	11	0	7.3*
CN1CCN(C(c2ccccn2)c2cc(Cl)c3cccnc3c2O)CC1 (stereo not given)	0	26*	-4	7	22*	4	GFP quench DR=>68
O=C(NCc1cccc(C(F)(F)F)c1)c1c[nH]c(=O)s1	1	1	·	·	·	·
CC1(C)CC(=O)c2cn3c(nc2C1)nc1ccccc13	-1	7.8*	-4	0	10*	1
O=C(Nc1nc2c(Cl)cccc2s1)C1CC1	1	4	-11	-1	·	·
CCOC(=O)c1ccc(Cl)c(NC(=O)c2ccc(-c3ccccc3)cc2)c1	-1	3	-2	1	·	·
CC1NC(=O)NC1CCCCCC(=O)Nc1ccc(F)cc1 (stereo not given)	0	84*	-10	2	98*	0	GFP quench DR=>68
CC(C)(C)OC(=O)N1CCC(C(=O)Nc2ccc(C(=O)N3CCCCC3)cc2)CC1	0	25*	-2	·	17*	0	GFP quench DR=>68
COc1ccc(NC(=O)CN(C)C(=O)c2ccc3c(c2)CC(c2ccccc2)OC3=O)cc1 (stereo not given)	0	8.1*	·	·	-2	0
O=C(c1ccc(Cl)cc1)c1cnc2ccccn12	0	3	-3	4	·	·
COC(=O)C1=C[C@@H](C(=O)OC)[C@@H]2C3=C(C(=O)C2(C)C)[C@H](c2ccccc2)[C@@H]2C(=O)N(C)C(=O)[C@@H]2[C@@H]3C1	0	19*	-4	3	17*	-1
O=C(NC(NC(=S)Nc1ccccc1C(=O)O)C(Cl)(Cl)Cl)c1ccco1 (stereo not given)	-2	7.0*	0	-51	0	1
C=CCOc1ccc(CNn2cn[nH]c2=S)cc1OC	-1	-2	-8	2	·	·
COc1ccc(N2CCN(C(=O)CSc3nnc(-c4cccnc4)n3-c3ccccc3)CC2)cc1	-1	8.1*	-11	1	5	0
Cc1ccc(C(=O)C(C)Oc2ccc3ccc(=O)oc3c2)cc1 (stereo not given)	1	0	3	-10	·	·
O=C(Nc1nc(-c2cc(Cl)sc2Cl)cs1)c1ccc(Br)s1	-1	6.0*	2	-13	-1	0
Cc1ccc(C(=O)NCc2ccncc2)cc1S(=O)(=O)Nc1cccc(C)c1C	0	15*	-11	-1	-1	-3
COc1ccc(/C=C2/C(=O)N(c3ccccc3)N=C2C)cc1OC	1	18*	-2	·	1	0
CN(C)CCNC(=O)c1cccc(S(=O)(=O)Nc2ccc(F)cc2)c1	0	9.2*	6	2	-2	-1
N#C/C(=N/Nc1ccc([N+](=O)[O-])cc1)C(=N)N1CCCCC1	0	-9	6	·	·	·
